These results are taken from ChEMBL document CHEMBL1926577, “Novel 1,3,4-heterodiazole analogues: synthesis and in-vitro antitumor activity” (2012).

What all share (type): functional
One assay has as its system NCI/ADR-RES. Put plainly: Growth inhibition of human NCI/ADR-RES cells at 10 uM after 48 hrs by coulter counter method. Conditions: read-out: GI. Summed up:
(§1)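 NCI 60-cell-line panel, single dose. Compound dissolved first in DMSO, then diluted in phosphate-buffered saline so that every final dilution held under 1% DMSO. Duplicate wells received cells at 6 × 10⁴ cells/ml. Controls held PBS/DMSO at the same dilution. Plates were incubated 48 h at 37 °C under 5% CO₂. Cells were then diluted 10-fold in saline and counted on a Coulter counter, with counts corrected for the dilution. Results are given as percent growth inhibition.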

A short description of assay [1]: Growth inhibition of human CNS cancer cells after 48 hrs by coulter counter method. Conditions: Cancer cell lines. Put shortly:
(§2)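 NCI 60-line panel cells. Compound is dissolved in DMSO and diluted in phosphate-buffered saline, with final DMSO below 1%. It is added in duplicate wells to cultures at 6 × 10⁴ cells/ml and held at 37 °C, 5% CO₂, humidified, for 48 h. Cells are diluted 10-fold in saline, counted by Coulter counter and dilution-corrected. Vehicle controls contain PBS plus DMSO.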

Assay [2] is described as follows: Growth inhibition of human renal cancer cells after 48 hrs by coulter counter method. The settings on record: Cancer cell lines. Summed up: as §2
The next assay deals with UO-31. As to the kind of experiment: Growth inhibition of human UO31 cells at 10 uM after 48 hrs by coulter counter method. Put shortly: as §1
Assay [3] can be described thus: Growth inhibition of human colon cancer cells after 48 hrs by coulter counter method. The settings on record: Cancer cell lines. Put shortly:
as §2

The next assay deals with UACC-257. As to the kind of experiment: Growth inhibition of human UACC257 cells at 10 uM after 48 hrs by coulter counter method. Conditions: UACC-257, 48 h, read-out: GI. Put shortly:
as §1

A further assay relates to HL-60(TB). As to the kind of experiment: Growth inhibition of human HL-60(TB) cells at 10 uM after 48 hrs by coulter counter method. Conditions: HL-60, 48 h, read-out: GI. Summed up:
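Single-dose screen on the NCI 60-line panel (leukemia subpanel). Compound is dissolved in DMSO and diluted in PBS, with final DMSO below 1%. Duplicate wells hold 6 × 10⁴ cells/ml at 37 °C, 5% CO₂, for 48 h. Cells are counted by Coulter counter after 10-fold saline dilution. Read-out is percent growth versus PBS/DMSO controls, expressed as % growth inhibition.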

The subject of another assay is SF-295. Put plainly: Growth inhibition of human SF295 cells at 10 uM after 48 hrs by coulter counter method. Conditions: SF-295, 48 h, read-out: GI. Summed up: as §1
A further assay deals with CCRF-CEM. As to the kind of experiment: Growth inhibition of human CCRF-CEM cells at 10 uM after 48 hrs by coulter counter method. The settings on record: read-out: GI. Put shortly:
as §1

Another assay deals with T47D. As to the kind of experiment: Growth inhibition of human T47D cells at 10 uM after 48 hrs by coulter counter method. The settings on record: read-out: GI. Put shortly:
as §1

Another assay concerns OVCAR-8. Put plainly: Growth inhibition of human OVCAR8 cells at 10 uM after 48 hrs by coulter counter method. The settings on record: OVCAR-8, 48 h, read-out: GI. Put shortly:
as §1

For the next assay, the system named is NCI-H522. As to the kind of experiment: Growth inhibition of human NCI-H522 cells at 10 uM after 48 hrs by coulter counter method. Conditions: NCI-H522, 48 h, read-out: GI. Put shortly: as §1
The subject of a further assay is 786-0. As to the kind of experiment: Growth inhibition of human 786-0 cells at 10 uM after 48 hrs by coulter counter method. The settings on record: 786-0, 48 h, read-out: GI. Summed up: as §1
The nature of assay [4]: Growth inhibition of human leukemia cells after 48 hrs by coulter counter method. Conditions: Leukemia cell. Put shortly: as §2
For another assay, the system named is TK-10. Put plainly: Growth inhibition of human TK10 cells at 10 uM after 48 hrs by coulter counter method. Conditions: TK-10, 48 h, read-out: GI. Summed up:
as §1

The next assay deals with A549. As to the kind of experiment: Growth inhibition of human A549 cells at 10 uM after 48 hrs by coulter counter method. Conditions: A549, 48 h, read-out: GI. Put shortly: as §1
[5] abbreviates: read-out: LC50 (the source's name).

Active and inactive are the calls of the source. The rule behind the calls is not given here. Where only a bound is given, the exact number is not on record here.

The GI50 is the concentration that inhibits growth by half. A higher GI50 goes with less potent growth inhibition. As usually defined, the TGI is the concentration at which net growth stops. Lower therefore signals more potent growth arrest. The term LC50 denotes the concentration that kills 50% of the test population. Lower therefore signals greater toxicity.

`O=C1CN2N=C(c3ccccc3)SC2=N1`: the inhibition of growth at 10 µM came to 17.9% with NCI/ADR-RES; 48.4% in the assay with UACC-257; 21% in the assay with HL-60(TB); 90.6% with SF-295; 88.2% in the assay on CCRF-CEM; 33.2% with T47D. The inhibition of growth at 10 µM came to 35.3% in the assay on OVCAR-8; 46.5% with NCI-H522; 25.1% in the assay with 786-0; 25.4% with TK-10; 39.2% in the assay on A549. In addition, the GI50 was 8.7 µM in assay [1], 8.9 µM in assay [2], 9.4 µM in assay [3] and 4.1 µM in assay [4]. Besides, the TGI in [1] is 18.8 µM; in assay [2], 16.6 µM; in assay [3], 24.9 µM; in assay [4], 25.9 µM. Besides, the CC50 in assay [1] (setting [5]) was 51.3 µM; in assay [2] (setting [5]), 42.3 µM; in [4] (setting [5]), greater than 100 µM. The “growth inhibition (GI)” value in the assay on UO-31 was “Active”. The LC50 in assay [3] is 67.1 µM.
